Experimental data of several laboratories.
Protocols differ between the studies behind these lines.
Cell line: A549
Effect on: cell growth or viability

Compound	method	time	IC50 [µM]
CCc1oc2cc(S(=O)(=O)Nc3ccc(S(=O)(=O)Nc4nccs4)cc3)ccc2c1C(=O)c1cc(Br)c(O)c(Br)c1	MTT	96 h	226
COc1cc(CNc2ccc(C(=O)O)cc2)cc(OC)c1O	resazurin	72 h	> 100
COc1cccc(NC(=S)N/N=C/c2cccc3cc4ccccc4nc23)c1	MTT	48 h	> 50
COc1cc(C2C3=C(Nc4nc(SC)[nH]c(=O)c42)c2ccccc2C3=O)ccc1O (stereo not drawn)	MTT	72 h	> 1000
COc1ccc(NC(=O)Nc2nc3cc(-c4ccc5ncn(Cc6ccccc6)c(=O)c5c4)ccc3s2)cc1	MTT	72 h	2.75
NS(=O)(=O)c1ccc(-n2nc(C(=O)NN3C(=O)CCC3=O)cc2-c2ccccc2)cc1	fluorescence	48 h	24
C/C(=N\NC(=O)/N=C(\C)c1c(O)c2ccccc2oc1=O)c1c(O)c2ccccc2oc1=O	MTT	48 h	20.8
[NH2][Pt]([NH2])([Cl])[Cl]	MTT	48 h	27.2
N=C(N)c1ccc(OCCCCCOc2ccc(C(=N)N)cc2)cc1	ATP luminescence	72 h	12.8
Cc1ccc(NC(=O)Nc2nc3cc(-c4ccc5ncn(Cc6ccccc6)c(=O)c5c4)ccc3s2)cc1	MTT	72 h	7.61
Cc1ccc(NNc2nc3ccc(Br)cc3c(=O)n2-c2ccccc2)cc1	MTT	48 h	17.4
CCCCn1cnc2ccc(-c3ccc(NC(=O)Nc4ccc(C(F)(F)F)cc4)nc3)cc2c1=O	CCK-8	72 h	> 10
O=C(Nc1ccc(F)cc1)Nc1nc2cc(-c3ccc4ncn(CC5CC5)c(=O)c4c3)ccc2s1	MTT	72 h	2.48
CCCCn1cnc2ccc(-c3ccc(NC(=O)NCc4ccccc4)nc3)cc2c1=O	CCK-8	72 h	0.38
CCCc1cc2cc(-n3nc(C)c4c3CC(C)(C)CC4=O)cc(N3CCC(O)CC3)c2c(=O)[nH]1	MTS	–	7.38
CC(C)[C@@H]1NC(=O)[C@@H](CCCCN)NC(=O)[C@H]([C@@H](C)O)NC(=O)[C@@H](CCCN)NC(=O)[C@H](Cc2ccccc2)NC(=O)[C@@H](Cc2ccccc2)NC1=O	ATP luminescence	72 h	> 100
NS(=O)(=O)c1ccc(-n2nc(C(=O)NN=Cc3ccc(O)cc3)cc2-c2ccccc2)cc1	fluorescence	48 h	7.9
OC1CCN(c2ccc(/C=N/NC(=S)Nc3ccc(Cl)cc3)cc2)CC1	MTT	24 h	2.92
COc1ccc(NC(=S)N/N=C/c2cccc3cc4ccccc4nc23)cc1	MTT	48 h	17.8
O=C(Nc1cccc(C(F)(F)F)c1)Nc1nc2cc(-c3ccc4ncn(CCN5CCOCC5)c(=O)c4c3)ccc2s1	MTT	72 h	1.48
C/C(=N\CCNCCNCC/N=C(\C)c1c(O)c2ccccc2oc1=O)c1c(O)c2ccccc2oc1=O	MTT	48 h	6.66
CCCCC(=O)Nc1ccc(-c2ccc3ncn(CCF)c(=O)c3c2)cn1	CCK-8	72 h	> 10
CCCn1cnc2ccc(-c3ccc4sc(NC(=O)Nc5ccc(F)cc5)nc4c3)cc2c1=O	MTT	72 h	0.44

Compound	method	time	IC50 [µM]
O=c1[nH]cc(F)c(=O)[nH]1	MTT	48 h	11.8
Cc1cccc(C)c1NC(=S)N/N=C/c1ccc(N2CCC(O)CC2)cc1	MTT	24 h	1.56
Cc1cccc(NC(=O)Cn2cc(COc3ncnc4[nH]cnc34)nn2)c1	MTT	–	> 100
CSc1ccc(CNc2ccc(C(=O)O)cc2)cc1	resazurin	72 h	> 100
CN(C)C(=O)Nc1nc2c(Cl)cc(Cl)cc2c(=O)n1-c1ccccc1	MTT	48 h	> 200
O=C(Nc1ccc(F)cc1)Nc1nc2cc(-c3ccc4ncn(Cc5ccccc5)c(=O)c4c3)ccc2s1	MTT	72 h	2.83
CC(C)[C@H](NC(=O)[C@H](Cc1c[nH]c2ccccc12)NC(=O)[C@H](Cc1c[nH]cn1)NC(=O)[C@H](CCCNC(=N)N)NC(=O)[C@H](CCCNC(=N)N)NC(=O)[C@H](Cc1c[nH]c2ccccc12)NC(=O)[C@H](Cc1c[nH]c2ccccc12)NC(=O)[C@H](Cc1c[nH]cn1)NC(=O)[C@H](Cc1c[nH]c2ccccc12)NC(=O)[C@H](CCCNC(=N)N)NC(=O)[C@@H](N)CCCCN)C(=O)N[C@H](C(=O)N[C@@H](Cc1c[nH]c2ccccc12)C(N)=O)C(C)C	MTT	24 h	106
NNc1nc2ccc(Br)cc2c(=O)n1-c1ccc(Cl)cc1	MTT	48 h	79.2
CCCCNC(=O)Nc1nc2cc(-c3ccc4ncn(Cc5ccccc5)c(=O)c4c3)ccc2s1	MTT	72 h	6.27
Cc1cc(NS(=O)(=O)c2ccc(NC(=O)/C(C#N)=C/c3cccnc3)cc2)no1	MTT	48 h	> 200
O=C(C=Cc1cccs1)c1ccc(OCCOc2ccc(C(=O)C=Cc3cccs3)cc2)cc1	MTT	48 h	42
C(=N\Nc1cc(N/N=C/c2ccc3ccccc3n2)ncn1)/c1ccc2ccccc2n1	MTT	48 h	16.7
CCCCC(=O)Nc1ccc(-c2ccc3ncn(CCC(C)C)c(=O)c3c2)cn1	CCK-8	72 h	0.45
COc1cccc(NC(=O)Nc2nc3cc(-c4ccc5ncn(Cc6ccccc6)c(=O)c5c4)ccc3s2)c1	MTT	72 h	3.39
CCCCn1cnc2ccc(-c3ccc(NC(=O)Nc4ccc(Cl)cc4)nc3)cc2c1=O	CCK-8	72 h	> 10
NS(=O)(=O)c1ccc(-n2nc(C(=O)NN=Cc3ccccc3O)cc2-c2ccccc2)cc1	fluorescence	48 h	9.25
O=C(Nc1ccc(-c2ccc3ncn(Cc4ccccc4)c(=O)c3c2)cn1)C1CCC1	CCK-8	72 h	> 10
COc1ccc(CNc2ccc(C(=O)O)cc2)cc1OC	resazurin	72 h	> 100
CCCn1cnc2ccc(-c3ccc(NC(=O)CNC(C)C)nc3)cc2c1=O	CCK-8	72 h	> 10
COc1ccc(NC(=S)N/N=C/c2ccc(N3CCC(O)CC3)cc2)cc1	MTT	24 h	5.2
CCCn1cnc2ccc(-c3ccc(N4CCCCCC4=O)nc3)cc2c1=O	CCK-8	72 h	> 10
CN1CCC(NC2CCc3[nH]c4c(C(N)=O)ccc(-c5ccccc5Cl)c4c3C2)CC1 (stereo not drawn)	–	–	0.0301
